Three molecules from ChEMBL document CHEMBL3627612, “Hirsutinolide Series Inhibit Stat3 Activity, Alter GCN1, MAP1B, Hsp105, G6PD, Vimentin, TrxR1, and Importin α-2 Expression, and Induce Antitumor Effects against Human Glioma” (J Med Chem, 2015) can be followed below.

Calls of active or inactive are those of the source. The calls are words filed in the database; no cut-off is given here.

The target of assay [1] is T1, Signal transducer and activator of transcription 3 (Homo sapiens, UniProt P40763). Put plainly: Inhibition of Stat3 dimer DNA binding activity in human U251MG cells nuclear extract at 5 uM by EMSA using radiolabeled probe hSIE. The class given is cell-based. As to conditions: U-251, TDE = time-dependent effect. The procedure, abridged: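 Sub-confluent U251MG or U373MG cells treated with compound (5 μM for 0–24 h, or 0–5 μM for 1.5 h). Stat3:DNA bands scanned, quantified and plotted against concentration to derive IC50. Controls were 0.025% DMSO.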
T1 sequence (P40763 whole entry): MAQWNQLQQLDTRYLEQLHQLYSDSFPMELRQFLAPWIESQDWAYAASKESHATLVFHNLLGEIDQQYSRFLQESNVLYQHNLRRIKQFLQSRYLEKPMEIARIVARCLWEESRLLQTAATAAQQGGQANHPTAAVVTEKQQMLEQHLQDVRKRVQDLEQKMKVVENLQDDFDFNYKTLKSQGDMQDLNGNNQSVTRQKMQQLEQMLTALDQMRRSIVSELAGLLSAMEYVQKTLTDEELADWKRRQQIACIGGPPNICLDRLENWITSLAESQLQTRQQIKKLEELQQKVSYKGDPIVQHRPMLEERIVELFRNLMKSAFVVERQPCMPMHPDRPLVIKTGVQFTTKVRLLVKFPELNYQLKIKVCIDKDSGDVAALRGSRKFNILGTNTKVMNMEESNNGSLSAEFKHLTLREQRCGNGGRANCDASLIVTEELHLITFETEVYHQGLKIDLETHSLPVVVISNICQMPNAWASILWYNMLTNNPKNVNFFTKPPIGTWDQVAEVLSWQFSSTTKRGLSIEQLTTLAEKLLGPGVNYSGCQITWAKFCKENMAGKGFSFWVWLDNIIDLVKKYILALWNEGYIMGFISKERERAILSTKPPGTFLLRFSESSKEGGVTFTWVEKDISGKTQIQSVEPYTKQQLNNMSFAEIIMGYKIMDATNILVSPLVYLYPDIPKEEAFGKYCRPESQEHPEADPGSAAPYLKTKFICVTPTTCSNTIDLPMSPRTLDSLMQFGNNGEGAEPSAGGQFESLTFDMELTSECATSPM
On the technique in general: A gel shift assay detects complexes by their altered migration in electrophoresis.

A further assay concerns U-251. Put plainly: Inhibition of cell migration in human U251MG cells at 5 uM after 19 hrs by wound healing assay. The class given is functional, cell-based. An outline of the steps: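 Scratch assay: sub-confluent U251MG monolayers wounded with pipette tips, treated once with 0–5 μM compound or DMSO, allowed to migrate into the denuded area over 19 h. Imaged at 10× on an inverted microscope.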

In assay [2] the test system is MCF7. Put plainly: Anticlonogenic activity against human MCF7 cells for 72 hrs measured after 4 weeks by crystal-violet staining based assay. The class given is functional, cell-based. An outline of the steps:
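Single-cell seeding at 250 cells per well; cells treated once the next day for 72 h with 0–5 μM compound, then grown until large colonies were visible (NIH3T3 1 week, MDA-MB-231 and U251MG 2 weeks, MCF-7 4 weeks). Colonies stained with crystal violet for 4 h, imaged and counted.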

Assay [3] has as its system MCF7. Put plainly: Antiproliferative activity against human MCF7 cells for 72 hrs by cyquant assay. The class given is functional, cell-based. Particulars: MCF7, 72 h. The procedure, abridged:
(§1)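 CyQuant proliferation assay after 72 h compound exposure of cultured cells; relative viability normalized to DMSO-treated control; IC50 values derived. Glioma lines grown in RPMI or DMEM with 10% FBS and 1% nonessential amino acids.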

Assay [4] has as its target T2, Signal transducer and activator of transcription 1 (Mus musculus) (UniProt P42225).
T2 sequence (whole entry): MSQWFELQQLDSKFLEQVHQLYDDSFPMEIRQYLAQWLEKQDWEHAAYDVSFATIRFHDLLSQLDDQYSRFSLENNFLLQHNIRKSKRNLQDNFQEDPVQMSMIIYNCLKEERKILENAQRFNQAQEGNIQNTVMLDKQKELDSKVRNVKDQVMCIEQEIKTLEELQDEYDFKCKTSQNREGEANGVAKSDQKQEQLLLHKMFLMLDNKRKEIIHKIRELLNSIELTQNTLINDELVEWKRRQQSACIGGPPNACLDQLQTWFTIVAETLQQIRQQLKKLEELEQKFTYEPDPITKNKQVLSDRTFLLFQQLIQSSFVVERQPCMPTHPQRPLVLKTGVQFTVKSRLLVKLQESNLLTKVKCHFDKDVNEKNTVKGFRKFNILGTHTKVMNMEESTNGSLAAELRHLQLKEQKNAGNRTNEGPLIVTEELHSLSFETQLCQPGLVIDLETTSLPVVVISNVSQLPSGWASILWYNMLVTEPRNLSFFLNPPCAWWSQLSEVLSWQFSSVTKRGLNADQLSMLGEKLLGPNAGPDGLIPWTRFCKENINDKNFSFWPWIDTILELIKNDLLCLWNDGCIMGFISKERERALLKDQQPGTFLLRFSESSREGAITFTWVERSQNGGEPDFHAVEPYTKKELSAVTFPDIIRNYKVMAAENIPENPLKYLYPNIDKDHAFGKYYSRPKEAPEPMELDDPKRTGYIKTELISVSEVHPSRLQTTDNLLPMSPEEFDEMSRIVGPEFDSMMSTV
Put plainly: Modulation of EGF-induced Stat1 phosphorylation in mouse NIH3T3 cells expressing human EGFR at 5 uM preincubated for 3 hrs followed by stimulation with 1 ug/ml EGF for 12 mins by immunoblot analysis. The class given is cell-based. The procedure, abridged: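 Whole-cell lysates of equal total protein from NIH3T3/hEGFR fibroblasts, pretreated with or without 5 μM compound (control 0.025% DMSO) for 3 h, then stimulated with 1 μg/ml EGF for 12 min. SDS-PAGE immunoblotting for pStat1/Stat1 and pStat5/Stat5 with β-actin or GAPDH loading controls. Representative of 2–4 independent determinations.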
On the technique in general: A western blot detects proteins with antibodies after separation by electrophoresis.

Assay [5] is described as follows: Antiproliferative activity against human Glioma (G12) patient derived xenograft cells at 5 uM after 72 hrs by cyquant assay. The class given is functional, Glioma cell. On the technique in general: A xenograft is tissue or cells of one species grown in another, often human tumour cells in immunodeficient mice.
Assay [6] concerns the target Signal transducer and activator of transcription 3 (Mus musculus) (UniProt P42227). Put plainly: Inhibition of EGF-induced Stat3 phosphorylation in mouse NIH3T3 cells expressing human EGFR at 5 uM preincubated for 3 hrs followed by stimulation with 1 ug/ml EGF for 12 mins by immunoblot analysis. Format: cell-based. The procedure, abridged:
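NIH3T3/hEGFR fibroblasts pretreated with or without 5 μM compound for 3 h, then stimulated with 1 μg/ml EGF for 12 min. Whole-cell lysates of equal total protein immunoblotted for phospho and total Stat3, Stat1, Stat5, Erk1/2. Controls were 0.025% DMSO-treated cells. Representative of 2–4 independent determinations.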

For assay [7], the target named is RAC-alpha serine/threonine-protein kinase (Homo sapiens) (UniProt P31749). Put plainly: Modulation of Akt phosphorylation in human U251MG cells at 5 uM after 0.5 to 24 hrs by immunoblot analysis. The class given is cell-based. Particulars: U-251. The procedure, abridged:
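U251MG cells treated with 5 μM compound for 0–24 h; whole-cell lysates of equal total protein immunoblotted. Controls were 0.025% DMSO-treated cells. Representative of 2–4 independent determinations.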

For assay [8], the target named is T1, Signal transducer and activator of transcription 3. Put plainly: Inhibition of Stat3 activity in human U251MG cells assessed as phosphorylated Stat3 level after 2 hrs by immunoblot analysis. As to conditions: U-251. The class given is cell-based. An outline of the steps:
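U251MG cells treated with 5 μM compound for 0–24 h, or with 0–5 μM for 2 h. Whole-cell lysates immunoblotted for pStat3, Stat3, GAPDH. Control was 0.025% DMSO-treated cells.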

For the next assay, the system named is MDA-MB-231. Put plainly: Antiproliferative activity against human MDA-MB-231 cells for 72 hrs by cyquant assay. The class given is functional, cell-based. Particulars: MDA-MB-231, 72 h. The procedure, abridged:
as §1

The test system of assay [9] is Glioma cell. Put plainly: Cytotoxicity against human Glioma (G22) patient-derived mouse xenograft cells at 5 uM after 24 hrs by cyquant assay. Format: functional, cell-based.
Assay [10] relates to Glioma cell. Put plainly: Effect on cell morphology in human Glioma (G22) patient derived xenograft cells assessed as 3D spheroids formation at 5 uM for 24 hrs measured after 48 hrs by inverted fluorescence microscope analysis. The class given is functional. The procedure, abridged: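 G22 patient-derived xenograft glioma cells seeded at 1,000 cells/well in ultra-low-binding round-bottom wells, grown 48 h into 3D spheroids, then treated once with 5 μM compound or DMSO; matrigel added after 24 h. Spheroids imaged at 5× magnification on an inverted fluorescence microscope every 24 h for up to 120 h.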

The target of assay [11] is Signal transducer and activator of transcription 1/ 3 (Mus musculus) (UniProt P42227+P42225). Put plainly: Inhibition of Stat1:Stat3 dimer DNA binding activity in EGF-stimulated mouse NIH3T3 nuclear extract expressing human EGFR assessed as residual activity at 5 uM preincubated for 30 mins followed by addition of radiolabeled probe hSIE for 30 mins by EMSA. Format: cell-free.

Assay [12] addresses T2, Signal transducer and activator of transcription 1 (Mus musculus). Put plainly: Inhibition of Stat1 dimer DNA binding activity in EGF-stimulated mouse NIH3T3 nuclear extract expressing human EGFR assessed as residual activity at 5 uM preincubated for 30 mins followed by addition of radiolabeled probe hSIE for 30 mins by EMSA.

Chain of Signal transducer and activator of transcription 3 (Mus musculus) (P42227 whole entry): as the sequence (P40763 whole entry) above, with E760D counted along it
Chain of RAC-alpha serine/threonine-protein kinase (Homo sapiens) (P31749 whole entry): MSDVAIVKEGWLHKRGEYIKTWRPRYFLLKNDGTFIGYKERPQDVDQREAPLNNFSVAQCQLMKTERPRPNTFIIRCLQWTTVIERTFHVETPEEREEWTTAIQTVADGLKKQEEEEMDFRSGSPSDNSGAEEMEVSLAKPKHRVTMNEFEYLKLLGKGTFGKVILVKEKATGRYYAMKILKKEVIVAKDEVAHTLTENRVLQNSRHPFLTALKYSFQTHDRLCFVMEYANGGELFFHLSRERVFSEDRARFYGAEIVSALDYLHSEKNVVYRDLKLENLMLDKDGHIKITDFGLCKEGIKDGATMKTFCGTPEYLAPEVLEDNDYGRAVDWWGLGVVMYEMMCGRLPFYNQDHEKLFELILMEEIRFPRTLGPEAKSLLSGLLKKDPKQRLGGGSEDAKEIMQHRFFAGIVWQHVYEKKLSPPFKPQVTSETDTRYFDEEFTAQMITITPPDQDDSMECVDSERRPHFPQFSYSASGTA

For the molecule `C/C=C(\C)C(=O)O[C@H]1C[C@@H](C)[C@]2(OC)CC[C@](C)(/C=C3/OC(=O)C(COC(C)=O)=C31)O2`, the results for the inhibition result in [1] and in assay [8] were “tde” and “Dose-dependent effect”, respectively. Also, the inhibition result (in the assay on U-251; in assay [6]) was “Active” throughout. Besides, the Activity result with MCF7 [2] is “Dose-dependent effect”; in assay [11], 42%; in assay [12], 49%. Moreover, the values for the IC50 in the assay on MCF7 [3] and in the assay on MDA-MB-231 were 7.6 µM and 6.6 µM, respectively. The inhibition entry in [4] is “inactive”. In assay [5], the “inhibition (INH)” value worked out at 25%. For the same molecule, the result in assay [7] was inactive. Besides, the result with Glioma cell [9] and in the assay on Glioma cell [10] was Active.

Regarding `C/C=C(\C)C(=O)OCC1=C2/C(=C\[C@@]3(C)CC[C@](O)(O3)[C@H](C)C[C@@H]2O)OC1=O`, the inhibition entry in assay [1] was “tde”; in [8], “Dose-dependent effect”. Besides, the inhibition entry (in the assay with U-251; in [6]) was “Active” each time. The Activity result was “Dose-dependent effect” with MCF7 [2], 18% in [11] and 36% in assay [12]. Moreover, the IC50 – broadly, the concentration at which inhibition is half-maximal – in the assay with MCF7 [3] was 4.8 µM; in the assay on MDA-MB-231 it was 6.5 µM. The inhibition result in assay [4] was “inactive”. Besides, in assay [5], the “inhibition (INH)” value is reported as 25%. In assay [7], the outcome was inactive. Further, the result in the assay with Glioma cell [9] and with Glioma cell [10] was Active.

With `C/C=C(\C)C(=O)O[C@H]1C[C@@H](C)[C@]2(O)CC[C@](C)(/C=C3/OC(=O)C(COC(C)=O)=C31)O2`, the inhibition result in assay [1] was “tde”; in assay [8] it was “Dose-dependent effect”. The inhibition entry (with U-251; in assay [6]) was “Active” each time. For the same molecule, the Activity entry with MCF7 [2] was “Dose-dependent effect”; in [11], 67%; in assay [12] it was 68%. In addition, the IC50 in the assay on MCF7 [3] is 10.7 µM; in the assay on MDA-MB-231, 1.8 µM. Also, in assay [4], the inhibition entry is “inactive”. Moreover, the “inhibition (INH)” value in [5] is given as 25%. In addition, the result in assay [7] was inactive. For the same molecule, the result with Glioma cell [9] and in the assay on Glioma cell [10] was Active.
